Tests used:
Experiment in all cases: Membrane translocation by confocal microscopy in living LNCaP cells
Format in all cases: cell-based
[1] = molecular target: GFP-tagged wild type PKCθ (Homo sapiens, UniProt Q04759)
Method in brief: (§1)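 Full-length PKCθ constructs in pEGFP-N1 transfected into LNCaP cells 48 h after plating (RPMI 1640, 10% FBS, 37 °C). After 24 h, PMA is added in phenol red-free DMEM/1% FBS. Live confocal imaging at 488 nm every 30 s. Membrane/cytoplasm mean GFP ratio from 4 μm² regions is normalized to time 0 and read at 5 and 10 min. Three independent experiments, unpaired two-tailed t test.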

GFP-tagged PKCθ/K240P = GFP-tagged PKCθ/K240P (Homo sapiens, UniProt Q04759, K240P); conditions: 1 μM PMA
Method in brief: as §1

GFP-tagged PKCθ ΔC1a = GFP-tagged PKCθ ΔC1a (Homo sapiens, UniProt Q04759, DEL160-209)
Method in brief: as §1

[2] = molecular target: GFP-tagged PKCθ C1b-C1b chimera (Homo sapiens, UniProt Q04759, A164V/A195M/A196N/A207N/D203T/E161R/E178T/F166N/F167Y/F179L/H177G/I197V/I202Q/I206A/K185R/K199H/K200R/K208L/N184A/N194G/P168K/Q169S/Q189K/Q192A/R191D/S174E/T163K/T165Y/V175H/V180L/Y188L); conditions: response after 100 nM PMA, compared to wild type
Method in brief: as §1

GFP-tagged PKCθ ΔC1b = GFP-tagged PKCθ ΔC1b (Homo sapiens, UniProt Q04759, DEL232-281); conditions: 100 nM, 1 μM and 10 μM PMA
GFP-tagged PKCθ/P168K = GFP-tagged PKCθ/P168K (Homo sapiens, UniProt Q04759, P168K); conditions: PMA, compared to wild type, not statistically significant
Method in brief: as §1

[3] = molecular target: GFP-tagged PKCθ C1a-C1a chimera (Homo sapiens, UniProt Q04759, A256N/A264Q/A278I/D263R/E246S/G249H/G266N/H247V/H271K/K235T/K240P/K261Q/L251F/L252V/L260Y/L280K/M267A/N238F/N268A/N279A/Q274I/R233E/R257K/R272K/S241Q/T250E/T275D/V236A/V269I/Y237T/Y239F)
Method in brief: as §1

CCCCCCCCCCCCCC(=O)O[C@@H]1[C@@H](C)[C@@]2(O)[C@@H](C=C(CO)C[C@]3(O)C(=O)C(C)=C[C@@H]23)[C@@H]2C(C)(C)[C@]12OC(C)=O [PMA, phorbol 12-myristate 13-acetate]
translocation to the plasma membrane (membrane/cytoplasm ratio) ([1]; 100 nM PMA): little response | translocation to the plasma membrane (membrane/cytoplasm ratio) ([1]; 1 and 10 μM PMA, 5 and 10 min): translocated in a dose dependent manner | translocation to the plasma membrane (membrane/cytoplasm ratio) (GFP-tagged PKCθ/K240P): modestly decreased translocation | enhancement of translocation to the plasma membrane (GFP-tagged PKCθ ΔC1a; 100 nM PMA, deletion of C1a versus full length PKCθ): 5 fold | translocation to the plasma membrane (membrane/cytoplasm ratio) (GFP-tagged PKCθ ΔC1a; PMA, compared to wild type): enhanced membrane interaction compared to the wild type | translocation to the plasma membrane (membrane/cytoplasm ratio) [2]: stronger translocation | translocation to the plasma membrane (membrane/cytoplasm ratio) (GFP-tagged PKCθ ΔC1b): complete loss of plasma membrane translocation | translocation to the plasma membrane (membrane/cytoplasm ratio) (GFP-tagged PKCθ/P168K): increased translocation | translocation to the plasma membrane (membrane/cytoplasm ratio) ([3]; 1 μM PMA): no translocation | translocation to the plasma membrane (membrane/cytoplasm ratio) ([3]; 10 μM PMA): very small but statistically significant increase in the translocation
